# Laboratory results as given in ChEMBL document CHEMBL1137592, “3-[2-((2S)-2-cyano-pyrrolidin-1-yl)-2-oxo-ethylamino]-3-methyl-butyramide analogues as selective DPP-IV inhibitors for the treatment of type-II diabetes” (Bioorg Med Chem Lett, 2007).
# The source made the active and inactive calls. The rule behind the calls is not given here.
# Columns and labels:
# Dipeptidyl peptidase 8 = Dipeptidyl peptidase 8 (Homo sapiens, UniProt Q6V1X1); test: In vitro inhibition of DPP-8
# Prolyl endopeptidase FAP = molecular target: T1, Prolyl endopeptidase FAP (Homo sapiens, UniProt Q12884); test: In vitro inhibition of FAP, seprase
# T1 sequence (Q12884 whole entry): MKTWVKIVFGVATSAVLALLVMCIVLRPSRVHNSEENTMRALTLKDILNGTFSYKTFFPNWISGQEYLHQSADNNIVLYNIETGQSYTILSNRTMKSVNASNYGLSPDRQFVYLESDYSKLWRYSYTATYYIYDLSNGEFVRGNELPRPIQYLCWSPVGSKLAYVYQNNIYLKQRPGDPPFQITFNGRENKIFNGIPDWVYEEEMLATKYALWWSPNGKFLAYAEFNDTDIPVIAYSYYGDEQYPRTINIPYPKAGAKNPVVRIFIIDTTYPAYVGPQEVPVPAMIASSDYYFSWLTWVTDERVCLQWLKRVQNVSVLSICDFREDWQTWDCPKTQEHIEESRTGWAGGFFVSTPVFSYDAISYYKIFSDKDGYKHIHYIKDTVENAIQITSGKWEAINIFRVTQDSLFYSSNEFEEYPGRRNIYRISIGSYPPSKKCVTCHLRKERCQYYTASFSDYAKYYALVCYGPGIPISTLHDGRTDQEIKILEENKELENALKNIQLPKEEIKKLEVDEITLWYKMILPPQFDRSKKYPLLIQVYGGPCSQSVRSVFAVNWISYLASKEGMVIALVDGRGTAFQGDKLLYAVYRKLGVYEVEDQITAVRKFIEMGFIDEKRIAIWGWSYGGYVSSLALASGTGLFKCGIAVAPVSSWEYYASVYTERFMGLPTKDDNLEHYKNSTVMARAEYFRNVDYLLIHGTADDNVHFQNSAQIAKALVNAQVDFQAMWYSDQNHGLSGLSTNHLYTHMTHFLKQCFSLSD
# Summary of the method: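 FAP cDNA was cloned into the pBacPAC8-CD5 vector, then the enzyme was expressed and purified. Activity was measured with Gly-Pro-pNA as substrate at 6 mM.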
# Dipeptidyl peptidase 2 = Dipeptidyl peptidase 2 (Homo sapiens, UniProt Q9UHL4); test: In vitro inhibition of DPP-II
# Rattus norvegicus = species: Rattus norvegicus; settings: 10 mg/kg
# [1] = molecular target: Dipeptidyl peptidase 4 (Rattus norvegicus) (UniProt P14740); test: Ex vivo inhibition of plasma DPP-4 activity in rats 8 hours after 10 mg/kg oral dose; assay type: functional, organism-based; design: dose 10 mg/kg; settings: at 10 mg/kg
# Summary of the method: (§1)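 Adult male Wistar rats got a single oral gavage dose of 10 mg/kg at 0 h. Blood was collected over time and plasma DPP-IV activity was read as the cleavage rate of Gly-Pro-AMC. Means ± SEM, n = 4/group.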
# [2] = molecular target: Dipeptidyl peptidase 4 (Rattus norvegicus) (UniProt P14740); test: Ex vivo inhibition of plasma DPP-4 activity in rats 30 minutes after 10 mg/kg oral dose; assay type: functional, organism-based; design: dose 10 mg/kg; settings: at 10 mg/kg; summary of the method: as §1
# Sequence of Dipeptidyl peptidase 8 (Q6V1X1 whole entry): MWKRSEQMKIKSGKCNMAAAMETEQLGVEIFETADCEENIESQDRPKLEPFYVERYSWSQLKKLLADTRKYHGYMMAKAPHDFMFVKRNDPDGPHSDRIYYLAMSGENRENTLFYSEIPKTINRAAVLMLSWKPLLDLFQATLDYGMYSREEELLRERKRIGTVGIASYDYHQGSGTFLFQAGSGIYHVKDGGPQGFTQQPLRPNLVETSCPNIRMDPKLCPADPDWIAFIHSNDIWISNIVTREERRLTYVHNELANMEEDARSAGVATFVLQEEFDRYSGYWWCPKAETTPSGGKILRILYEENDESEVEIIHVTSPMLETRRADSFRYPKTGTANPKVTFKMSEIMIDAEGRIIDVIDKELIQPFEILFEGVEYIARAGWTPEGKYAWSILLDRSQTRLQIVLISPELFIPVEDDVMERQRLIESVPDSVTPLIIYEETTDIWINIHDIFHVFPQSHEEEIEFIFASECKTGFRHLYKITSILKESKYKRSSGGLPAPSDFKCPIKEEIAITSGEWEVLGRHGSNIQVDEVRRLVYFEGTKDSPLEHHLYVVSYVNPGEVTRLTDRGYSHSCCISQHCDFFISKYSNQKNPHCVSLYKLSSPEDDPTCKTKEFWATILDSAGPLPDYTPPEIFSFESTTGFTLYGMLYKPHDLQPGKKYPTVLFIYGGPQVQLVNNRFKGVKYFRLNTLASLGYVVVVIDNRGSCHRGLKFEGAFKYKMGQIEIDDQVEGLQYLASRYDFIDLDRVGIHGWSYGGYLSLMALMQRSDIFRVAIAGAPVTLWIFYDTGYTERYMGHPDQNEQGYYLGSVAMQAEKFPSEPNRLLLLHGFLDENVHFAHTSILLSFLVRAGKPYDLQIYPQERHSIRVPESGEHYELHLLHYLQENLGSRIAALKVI
# Sequence of Dipeptidyl peptidase 4 (Rattus norvegicus) (P14740 whole entry, looked up): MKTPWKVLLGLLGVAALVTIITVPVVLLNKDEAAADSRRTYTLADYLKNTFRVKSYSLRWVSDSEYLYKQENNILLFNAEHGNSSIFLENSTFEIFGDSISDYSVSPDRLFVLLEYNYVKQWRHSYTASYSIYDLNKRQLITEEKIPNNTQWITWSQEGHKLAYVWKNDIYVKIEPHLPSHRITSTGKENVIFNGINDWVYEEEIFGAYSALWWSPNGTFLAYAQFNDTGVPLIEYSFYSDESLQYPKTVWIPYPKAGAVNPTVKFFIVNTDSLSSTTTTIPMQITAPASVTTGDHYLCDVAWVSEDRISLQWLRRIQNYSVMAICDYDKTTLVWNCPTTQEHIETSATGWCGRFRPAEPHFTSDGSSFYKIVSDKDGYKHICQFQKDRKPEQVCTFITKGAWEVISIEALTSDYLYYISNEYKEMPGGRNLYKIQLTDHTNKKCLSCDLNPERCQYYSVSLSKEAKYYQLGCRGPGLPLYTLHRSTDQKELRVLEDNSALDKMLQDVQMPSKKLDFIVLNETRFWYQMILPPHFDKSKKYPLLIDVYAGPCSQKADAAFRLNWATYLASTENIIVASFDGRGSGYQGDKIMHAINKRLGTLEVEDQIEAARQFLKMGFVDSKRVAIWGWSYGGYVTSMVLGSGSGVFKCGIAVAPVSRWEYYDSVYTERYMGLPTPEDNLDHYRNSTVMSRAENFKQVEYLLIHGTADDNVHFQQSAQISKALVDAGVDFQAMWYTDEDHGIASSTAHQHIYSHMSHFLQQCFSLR
Compound,IC50 (Dipeptidyl peptidase 8) [µM],IC50 (Prolyl endopeptidase FAP) [µM],IC50 (Dipeptidyl peptidase 2) [µM],inhibition [1] [%],inhibition [2] [%],inhibition (Rattus norvegicus)
C[C@H](CC(=O)NC(C)(C)c1ccccc1)NCC(=O)N1CCC[C@H]1C#N,–,> 20,> 20,–,–,–
CC(C)(CC(=O)Nc1ccc(F)cc1)NCC(=O)N1CCC[C@H]1C#N,> 20,> 20,> 20,–,–,–
N#C[C@@H]1CCCN1C(=O)CNCCC(=O)NCCc1ccccc1,–,> 20,–,–,–,–
CC(C)(CC(=O)Nc1ccccc1)NCC(=O)N1CCC[C@H]1C#N,> 20,> 20,> 20,–,–,–
CC(C)(CC(=O)NCCc1cccc(C(F)(F)F)c1)NCC(=O)N1CCC[C@H]1C#N,> 20,> 20,> 20,–,–,–
C[C@@H](CC(=O)NC(C)(C)c1ccccc1)NCC(=O)N1CCC[C@H]1C#N,–,–,> 20,–,–,–
CC(C)(CC(=O)NCCc1ccccn1)NCC(=O)N1CCC[C@H]1C#N,> 20,> 20,> 20,–,–,Active
CC(C)(CC(=O)NC(C)(C)c1ccccc1)NCC(=O)N1CCC[C@H]1C#N,> 20,> 20,> 20,–,–,–
CC(C)(CC(=O)NCc1ccccn1)NCC(=O)N1CCC[C@H]1C#N,> 20,> 20,> 20,–,–,–
CC(C)(CC(=O)Nc1ccc(F)c(F)c1)NCC(=O)N1CCC[C@H]1C#N,> 20,> 20,> 20,–,–,–
Cc1ccc(CCNC(=O)CC(C)(C)NCC(=O)N2CCC[C@H]2C#N)cc1,> 20,> 20,> 20,–,–,–
COc1ccc(CCNC(=O)CC(C)(C)NCC(=O)N2CCC[C@H]2C#N)cc1OC,> 20,> 20,> 20,–,–,–

# Further lines, with some results ahead:
IC50 (Dipeptidyl peptidase 8) [µM],IC50 (Prolyl endopeptidase FAP) [µM],IC50 (Dipeptidyl peptidase 2) [µM],inhibition [1] [%],inhibition [2] [%],Compound,inhibition (Rattus norvegicus)
> 20,> 20,> 20,–,–,COc1ccc(NC(=O)CC(C)(C)NCC(=O)N2CCC[C@H]2C#N)cc1,–
> 20,> 20,> 20,–,–,Cc1ccc(NC(=O)CC(C)(C)NCC(=O)N2CCC[C@H]2C#N)cc1C,–
> 20,> 20,> 20,–,–,CC(C)(CC(=O)NCCc1ccccc1)NCC(=O)N1CCC[C@H]1C#N,–
–,> 20,> 20,–,–,CC(C)(NC(=O)CCNCC(=O)N1CCC[C@H]1C#N)c1ccccc1,–
> 20,> 20,> 20,> 50,> 80,COc1ccc(NC(=O)CC(C)(C)NCC(=O)N2CCC[C@H]2C#N)cc1OC,Active
–,> 20,–,–,–,N#C[C@@H]1CCCN1C(=O)CNCCC(=O)NCc1ccccc1,–
> 20,> 20,> 20,–,–,CC(C)(CC(=O)NCCc1ccc(C(F)(F)F)cc1)NCC(=O)N1CCC[C@H]1C#N,–
> 20,> 20,0.8,–,–,CC(C)(CC(=O)Nc1ccc(-c2ccccc2)cc1)NCC(=O)N1CCC[C@H]1C#N,–
> 20,> 20,> 20,–,–,CC(C)(CC(=O)NCCc1ccc(Cl)c(Cl)c1)NCC(=O)N1CCC[C@H]1C#N,–
> 20,> 20,> 20,–,–,CC(C)(CC(=O)NCCc1ccccc1C(F)(F)F)NCC(=O)N1CCC[C@H]1C#N,–
> 20,> 20,> 20,–,–,CC(C)(CC(=O)NCc1ccccc1)NCC(=O)N1CCC[C@H]1C#N,–
> 20,> 20,> 20,–,–,CC(C)(CC(=O)NC(C)(C)Cc1ccccc1)NCC(=O)N1CCC[C@H]1C#N,–
> 20,> 20,> 20,–,–,COc1ccc(NC(=O)CC(C)(C)NCC(=O)N2CCC[C@H]2C#N)c(OC)c1OC,–
